Test results taken from ChEMBL document CHEMBL1134737, “Synthesis and purine receptor affinity of 6-oxopurine nucleosides and nucleotides containing (N)-methanocarba-pseudoribose rings” (Bioorg Med Chem Lett, 2001).
Calls of active or inactive are those of the source. No cut-off for these calls is given here.

Assays:
[1] = molecular target: Adenosine receptor A2a (Rattus norvegicus) (UniProt P30543); assay: Displacement of [3H]-CGS- 21680 from A2A receptors in rat striatal membranes at 100 uM; type: cell membranes; settings: Membrane
Adenosine receptor A2a (Rattus norvegicus), sequence (P30543 whole entry): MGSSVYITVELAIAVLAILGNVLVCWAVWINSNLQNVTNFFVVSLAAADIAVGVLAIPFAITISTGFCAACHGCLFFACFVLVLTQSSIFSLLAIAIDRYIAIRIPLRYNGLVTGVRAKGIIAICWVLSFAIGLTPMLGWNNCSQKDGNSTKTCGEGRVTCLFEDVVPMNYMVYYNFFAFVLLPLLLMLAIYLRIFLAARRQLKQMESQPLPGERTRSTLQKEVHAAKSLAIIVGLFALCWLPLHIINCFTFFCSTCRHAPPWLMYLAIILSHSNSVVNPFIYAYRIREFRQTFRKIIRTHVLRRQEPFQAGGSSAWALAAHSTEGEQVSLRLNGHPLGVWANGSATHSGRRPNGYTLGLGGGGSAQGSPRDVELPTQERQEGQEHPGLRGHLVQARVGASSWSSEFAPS
In short: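 Rat striatal membranes as A2A receptor source; displacement of specific [3H]CGS 21680 binding. Reported as Ki ± SEM or as % displacement, n = 3-6.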

[2] = molecular target: T1, Adenosine receptor A3 (Homo sapiens, UniProt P0DMS8); assay: Displacement of [125I]AB-MECA from human Adenosine A3 receptor expressed in HEK293 cell membranes
T1 sequence (P0DMS8 whole entry): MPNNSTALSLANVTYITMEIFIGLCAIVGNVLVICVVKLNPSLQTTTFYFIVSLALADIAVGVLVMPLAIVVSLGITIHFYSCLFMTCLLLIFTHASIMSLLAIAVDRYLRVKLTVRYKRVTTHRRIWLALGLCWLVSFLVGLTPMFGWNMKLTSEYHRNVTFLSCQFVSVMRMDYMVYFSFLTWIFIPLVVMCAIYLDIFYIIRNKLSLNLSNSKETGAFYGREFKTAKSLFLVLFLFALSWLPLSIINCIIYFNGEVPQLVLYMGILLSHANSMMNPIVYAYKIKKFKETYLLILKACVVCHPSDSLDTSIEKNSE
In short: (§1)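 Membranes from HEK-293 cells expressing human A3 receptor; specific [125I]AB-MECA binding displaced by test ligands. Reported as Ki ± SEM or as % displacement, n = 3-5.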

[3] = molecular target: T2, Adenosine receptor A1 (Rattus norvegicus) (UniProt P25099); assay: Displacement of [3H]R-PIA from Adenosine A1 receptor in rat brain membrane at 100 uM; type: cell membranes
T2 sequence (whole entry): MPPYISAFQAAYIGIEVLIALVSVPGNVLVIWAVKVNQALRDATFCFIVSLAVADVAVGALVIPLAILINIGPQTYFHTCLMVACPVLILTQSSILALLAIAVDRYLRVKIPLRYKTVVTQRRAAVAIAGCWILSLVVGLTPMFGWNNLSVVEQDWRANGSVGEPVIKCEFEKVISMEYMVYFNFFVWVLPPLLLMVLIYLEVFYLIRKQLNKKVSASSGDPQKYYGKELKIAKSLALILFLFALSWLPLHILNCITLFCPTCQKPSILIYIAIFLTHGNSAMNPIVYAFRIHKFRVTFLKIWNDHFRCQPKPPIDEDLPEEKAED

[4] = molecular target: T3, Adenosine receptor A3 (Homo sapiens) (UniProt P0DMS8); assay: Displacement of [125I]AB-MECA from human Adenosine A3 receptor expressed in HEK293 cell membranes at 100 uM; in short: as §1
T3 sequence (whole entry): T1 sequence (P0DMS8 whole entry)

[5] = molecular target: T4, Adenosine receptor A1 (Rattus norvegicus, UniProt P25099); assay: Displacement of [3H]R-PIA binding to Adenosine A1 receptor in rat brain membrane; type: cell membranes
T4 sequence (P25099 whole entry): T2 sequence (whole entry)

[6] = system: HL-60; assay: Effect on calcium mobilization in HL-60 cells at the dose of 100 uM concentration; Inactive; type: functional, cell-based; settings: Homo sapiens
[7] = system: HL-60; assay: Effect on calcium mobilization in HL-60 cells at the dose of 100 uM concentration (1 uM UTP); type: functional, Homo sapiens

SMILES | Displacement [1] | Ki [2] | Displacement [3] | further results
CNC(=O)[C@@]12C[C@@H]1[C@@H](n1cnc3c(=O)[nH]cnc31)[C@H](O)[C@@H]2O | – | 28.8 µM | – | –
CCCCn1c(=O)c2c(ncn2[C@H]2[C@H](O)[C@H](O)[C@]3(OP(=O)(O)OP(=O)(O)OP(=O)(O)O)C[C@H]23)n(CCCC)c1=O | – | – | – | Displacement [4]: < 10%
CCCCn1c(=O)c2c(ncn2[C@H]2[C@H](O)[C@H](O)[C@]3(C(=O)NC)C[C@H]23)n(CCCC)c1=O | < 10% | 1.86 µM | – | Ki [5]: 24.4 µM
CCCCn1c(=O)c2c(ncn2[C@H]2[C@H](O)[C@H](O)[C@]3(CO)C[C@H]23)n(CCCC)c1=O | < 10% | 4.35 µM | – | Ki [5]: 2.97 µM
O=P(O)(O)OC[C@@]12C[C@@H]1[C@@H](n1cnc3c(O)ncnc31)[C@H](O)[C@@H]2O | – | – | – | Activity [6]: inactive
Nc1nc(O)c2ncn([C@H]3[C@H](O)[C@H](O)[C@]4(COP(=O)(O)OP(=O)(O)OP(=O)(O)O)C[C@H]34)c2n1 | – | – | – | Displacement [4]: < 10%; Activity [7]: 53%
O=P(O)(OC[C@@]12C[C@@H]1[C@@H](n1cnc3c(O)ncnc31)[C@H](O)[C@@H]2O)OP(=O)(O)OC[C@@]12C[C@@H]1[C@@H](n1cnc3c(O)ncnc31)[C@H](O)[C@@H]2O | – | 21.6 µM | – | Activity [6]: inactive

Second part, led by results:

Displacement [1] | Ki [2] | Displacement [3] | SMILES | further results
< 10% | 20.5 µM | < 10% | Nc1nc(O)c2ncn([C@H]3[C@H](O)[C@H](O)[C@]4(CO)C[C@H]34)c2n1 | –
< 10% | – | < 10% | OC[C@@]12C[C@@H]1[C@@H](n1cnc3c(O)ncnc31)[C@H](O)[C@@H]2O | –
< 10% | – | < 10% | CNC(=O)[C@@]12C[C@@H]1[C@@H](n1cnc3c(O)ncnc31)[C@H](O)[C@@H]2O | –
